Measurements taken from ChEMBL document CHEMBL5678799 (Biochem J, 2009).
Active and inactive are the calls of the source. The rule behind the calls is not given here.

Tests used:
[1] = biological target: Dual specificity tyrosine-phosphorylation-regulated kinase 2 (Homo sapiens) (UniProt Q92630); test: (§1) Inhibition of recombinant human N-terminal GST-tagged DYRK2 (3 to 528 residues) expressed in Escherichia coli assessed as remaining activity at 10 uM using KKISGRLSPIMTEQ as substrate incubated for 30 mins in presence of [gamma-33P]ATP by filter binding method relative to control
Procedure, shortened: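 Run robotically for 30 min at 21 °C under linear conditions. Compound at 1 or 10 µM. Percentage activity remaining versus control without compound, triplicate mean ± S.D.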

[2] = biological target: Tyrosine-protein kinase Lck (Homo sapiens) (UniProt P06239); test: Inhibition of recombinant human N-terminal His6-tagged LCK (2 to 509 residues) expressed in baculovirus infected Sf21 cells assessed as remaining activity at 10 uM using KVEKIGEGTYGVVYK as substrate incubated for 30 mins in presence of [gamma-33P]ATP by filter binding method relative to control
Procedure, shortened: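 Assays ran 30 min at 21 °C, robotically and in the linear range. Remaining activity is given relative to incubations lacking compound, as the average of triplicate determinations ± S.D.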

[3] = biological target: CDK2/Cyclin A2 (Homo sapiens) (UniProt P24941+P20248); test: as §1, with “CDK2 (2” for “DYRK2 (3”, “298 residues)/N-terminal GST-tagged Cyclin A2 (171 to 432” for “528”, “1” for “10”, “YSPTSPSYSPTSPSYSPTSPKKK” for “KKISGRLSPIMTEQ”
Procedure, shortened: (§2)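 Incubations ran robotically for 30 min at room temperature (21 °C) under linear conditions. Results are percent activity remaining versus controls without compound, as the mean of triplicates ± S.D.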

[4] = biological target: Insulin receptor (Homo sapiens) (UniProt P06213); test: Inhibition of recombinant human N-terminal His6-tagged IR (1001 to 1382 residues) expressed in baculovirus infected Sf21 cells assessed as remaining activity at 10 uM using KKSRGDYMTMQIG as substrate incubated for 30 mins in presence of [gamma-33P]ATP by filter binding method relative to control
Sequence of Insulin receptor (Homo sapiens) (P06213 28-758 limits assumed): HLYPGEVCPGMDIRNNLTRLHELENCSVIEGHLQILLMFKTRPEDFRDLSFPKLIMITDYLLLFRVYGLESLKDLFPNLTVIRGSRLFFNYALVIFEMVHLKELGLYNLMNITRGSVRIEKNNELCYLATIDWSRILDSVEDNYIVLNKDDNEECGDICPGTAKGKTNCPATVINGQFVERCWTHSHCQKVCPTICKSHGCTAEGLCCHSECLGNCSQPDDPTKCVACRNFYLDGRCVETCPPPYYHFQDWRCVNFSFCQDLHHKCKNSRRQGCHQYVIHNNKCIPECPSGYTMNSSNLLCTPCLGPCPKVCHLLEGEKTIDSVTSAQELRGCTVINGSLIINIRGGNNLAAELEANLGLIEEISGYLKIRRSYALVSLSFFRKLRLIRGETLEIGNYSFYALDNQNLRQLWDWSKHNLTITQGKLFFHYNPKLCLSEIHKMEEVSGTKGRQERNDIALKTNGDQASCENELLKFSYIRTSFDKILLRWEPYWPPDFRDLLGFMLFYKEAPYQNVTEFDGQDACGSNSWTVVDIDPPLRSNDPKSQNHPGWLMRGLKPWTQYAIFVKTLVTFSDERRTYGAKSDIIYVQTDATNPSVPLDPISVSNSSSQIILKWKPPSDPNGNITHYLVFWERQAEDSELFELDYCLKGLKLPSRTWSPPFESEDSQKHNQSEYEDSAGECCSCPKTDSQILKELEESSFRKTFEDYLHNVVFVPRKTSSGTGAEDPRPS
Sequence of Insulin receptor (Homo sapiens) (P06213 763-1382 limits assumed): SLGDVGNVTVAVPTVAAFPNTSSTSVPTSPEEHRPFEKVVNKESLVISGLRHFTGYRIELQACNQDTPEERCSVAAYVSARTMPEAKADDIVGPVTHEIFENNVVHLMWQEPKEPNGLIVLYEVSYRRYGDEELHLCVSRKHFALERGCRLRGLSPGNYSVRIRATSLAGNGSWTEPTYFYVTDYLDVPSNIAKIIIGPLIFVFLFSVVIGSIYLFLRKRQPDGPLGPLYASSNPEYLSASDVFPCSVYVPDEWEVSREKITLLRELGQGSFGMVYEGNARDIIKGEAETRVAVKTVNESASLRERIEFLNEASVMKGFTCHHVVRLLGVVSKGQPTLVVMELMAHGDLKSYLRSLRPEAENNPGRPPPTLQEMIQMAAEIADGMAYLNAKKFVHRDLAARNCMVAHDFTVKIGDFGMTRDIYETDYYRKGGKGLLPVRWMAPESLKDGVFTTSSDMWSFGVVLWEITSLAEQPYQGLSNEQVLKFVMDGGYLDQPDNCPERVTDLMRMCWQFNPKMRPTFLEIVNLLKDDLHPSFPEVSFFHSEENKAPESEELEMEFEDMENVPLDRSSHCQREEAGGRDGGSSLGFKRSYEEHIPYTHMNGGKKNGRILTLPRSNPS

[5] = biological target: Mitogen-activated protein kinase 1 (Homo sapiens) (UniProt P28482); test: Inhibition of recombinant human N-terminal GST-tagged ERK2 (2 to 360 residues) expressed in Escherichia coli assessed as remaining activity at 1 uM using MBP as substrate incubated for 30 mins in presence of [gamma-33P]ATP by filter binding method relative to control
Procedure, shortened: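 Incubation was 30 min at room temperature (21 °C) under conditions linear with time and enzyme amount. Activity is reported as percent of control lacking compound, triplicate mean ± S.D.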

[6] = biological target: T1, mTORC1 (Homo sapiens) (UniProt P42345+Q8N122+Q9BVC4); conditions: HEK293, dose 30.0 nM, time 30.0 min
T1 sequence (Q8N122 whole entry, looked up, other chains not shown): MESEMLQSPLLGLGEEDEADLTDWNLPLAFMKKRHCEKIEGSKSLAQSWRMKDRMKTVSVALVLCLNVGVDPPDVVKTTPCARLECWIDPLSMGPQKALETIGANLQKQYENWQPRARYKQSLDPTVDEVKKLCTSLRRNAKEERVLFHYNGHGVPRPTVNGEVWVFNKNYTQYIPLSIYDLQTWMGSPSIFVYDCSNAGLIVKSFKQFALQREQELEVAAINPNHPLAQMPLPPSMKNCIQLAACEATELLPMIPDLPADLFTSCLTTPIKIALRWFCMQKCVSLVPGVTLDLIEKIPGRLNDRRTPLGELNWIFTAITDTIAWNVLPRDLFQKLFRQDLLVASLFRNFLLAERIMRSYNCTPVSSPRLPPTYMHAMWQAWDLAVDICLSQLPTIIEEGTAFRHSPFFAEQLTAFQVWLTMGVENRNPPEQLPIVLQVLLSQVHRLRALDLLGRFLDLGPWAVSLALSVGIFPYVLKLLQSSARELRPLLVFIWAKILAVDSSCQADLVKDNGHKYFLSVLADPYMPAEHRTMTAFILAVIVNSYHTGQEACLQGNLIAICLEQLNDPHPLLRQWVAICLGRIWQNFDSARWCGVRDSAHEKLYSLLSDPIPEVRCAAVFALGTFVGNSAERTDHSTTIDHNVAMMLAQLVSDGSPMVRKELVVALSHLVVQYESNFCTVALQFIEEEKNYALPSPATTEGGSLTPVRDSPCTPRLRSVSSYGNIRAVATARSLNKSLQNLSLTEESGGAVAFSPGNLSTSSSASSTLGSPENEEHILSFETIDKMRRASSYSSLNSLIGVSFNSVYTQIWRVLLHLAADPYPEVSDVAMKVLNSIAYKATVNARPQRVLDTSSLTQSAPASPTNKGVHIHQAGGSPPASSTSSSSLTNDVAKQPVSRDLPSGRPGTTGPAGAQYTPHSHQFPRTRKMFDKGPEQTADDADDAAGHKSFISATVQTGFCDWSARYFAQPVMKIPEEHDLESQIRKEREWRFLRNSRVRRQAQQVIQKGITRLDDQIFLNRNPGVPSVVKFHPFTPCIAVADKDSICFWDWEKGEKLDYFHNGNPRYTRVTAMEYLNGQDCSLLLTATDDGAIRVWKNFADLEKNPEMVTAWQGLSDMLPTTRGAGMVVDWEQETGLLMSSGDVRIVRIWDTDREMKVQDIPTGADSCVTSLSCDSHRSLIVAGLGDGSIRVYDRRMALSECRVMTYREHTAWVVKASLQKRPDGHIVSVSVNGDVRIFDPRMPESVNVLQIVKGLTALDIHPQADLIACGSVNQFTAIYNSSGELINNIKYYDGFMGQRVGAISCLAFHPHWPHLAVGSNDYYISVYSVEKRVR
T1 sequence (Q9BVC4 whole entry, looked up, other chains not shown): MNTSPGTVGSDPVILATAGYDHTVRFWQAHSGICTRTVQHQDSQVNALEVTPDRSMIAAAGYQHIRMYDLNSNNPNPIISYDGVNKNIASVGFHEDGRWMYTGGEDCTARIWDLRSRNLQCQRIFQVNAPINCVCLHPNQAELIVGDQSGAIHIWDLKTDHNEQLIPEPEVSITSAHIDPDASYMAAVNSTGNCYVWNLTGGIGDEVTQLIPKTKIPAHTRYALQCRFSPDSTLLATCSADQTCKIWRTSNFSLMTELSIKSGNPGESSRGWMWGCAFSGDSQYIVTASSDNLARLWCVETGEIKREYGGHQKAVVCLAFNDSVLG

[7] = biological target: T1, mTORC1 (Homo sapiens); conditions: HEK293, dose 30.0 nM, time 30.0 min; remark: listed apart in the source
[8] = biological target: MAP kinase-activated protein kinase 2 (Homo sapiens) (UniProt P49137); test: Inhibition of recombinant human N-terminal GST/C-terminal Myc-tagged MAPKAPK2 (46 to 400 residues) expressed in Escherichia coli assessed as remaining activity at 1 uM using KKLNRTLSVA as substrate incubated for 30 mins in presence of [gamma-33P]ATP by filter binding method relative to control; procedure, shortened: as §2
Sequence of MAP kinase-activated protein kinase 2 (Homo sapiens) (P49137 whole entry, looked up, the tested form may be a part): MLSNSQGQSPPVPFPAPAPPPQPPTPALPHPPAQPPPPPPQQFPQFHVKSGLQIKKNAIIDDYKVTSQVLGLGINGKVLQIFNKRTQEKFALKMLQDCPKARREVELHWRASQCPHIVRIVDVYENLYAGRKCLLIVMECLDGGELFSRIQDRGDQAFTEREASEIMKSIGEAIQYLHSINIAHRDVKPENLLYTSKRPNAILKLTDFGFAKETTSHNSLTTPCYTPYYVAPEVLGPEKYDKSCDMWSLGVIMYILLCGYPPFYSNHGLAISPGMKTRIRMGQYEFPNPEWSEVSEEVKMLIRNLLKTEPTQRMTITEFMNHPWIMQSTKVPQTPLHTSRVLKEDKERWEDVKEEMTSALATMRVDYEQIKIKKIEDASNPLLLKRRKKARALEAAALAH

[9] = biological target: T1, mTORC1 (Homo sapiens); conditions: HEK293, dose 30-1000 nM, time 30.0 min
[10] = test system: MEF; test: Induction of cell cycle arrest in mLST8 knockout MEF cells assessed as accumulation at G1 phase at 3 uM incubated for 1 to 3 days by propidium iodide staining based flow cytometric analysis (reference value: 22.2 +/- 0.59%); assay type: toxicity; conditions: mouse, time 1-3 day
[11] = biological target: Serine/threonine-protein kinase PAK 4 (Homo sapiens) (UniProt O96013); test: Inhibition of recombinant human N-terminal GST-tagged PAK4 (2 to 519 residues) expressed in Escherichia coli assessed as remaining activity at 10 uM using RRRLSFAEPG as substrate incubated for 30 mins in presence of [gamma-33P]ATP by filter binding method relative to control
Sequence of Serine/threonine-protein kinase PAK 4 (Homo sapiens) (O96013 whole entry, looked up, the tested form may be a part): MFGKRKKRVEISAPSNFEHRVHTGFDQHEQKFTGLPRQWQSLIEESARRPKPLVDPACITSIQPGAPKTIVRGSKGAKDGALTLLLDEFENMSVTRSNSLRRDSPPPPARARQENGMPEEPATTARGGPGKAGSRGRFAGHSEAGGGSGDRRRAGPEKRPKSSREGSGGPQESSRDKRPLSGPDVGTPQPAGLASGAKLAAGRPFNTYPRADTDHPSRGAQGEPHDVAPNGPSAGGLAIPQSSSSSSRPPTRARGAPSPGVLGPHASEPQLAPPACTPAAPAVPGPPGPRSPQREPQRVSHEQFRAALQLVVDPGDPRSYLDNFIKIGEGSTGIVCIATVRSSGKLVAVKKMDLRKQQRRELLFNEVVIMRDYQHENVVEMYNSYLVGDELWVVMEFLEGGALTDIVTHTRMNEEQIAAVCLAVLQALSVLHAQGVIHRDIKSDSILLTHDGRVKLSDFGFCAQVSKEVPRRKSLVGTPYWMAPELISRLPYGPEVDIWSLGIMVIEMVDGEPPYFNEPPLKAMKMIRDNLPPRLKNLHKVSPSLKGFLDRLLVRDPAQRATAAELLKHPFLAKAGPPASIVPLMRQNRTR
Procedure, shortened: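 Radiometric kinase panel run robotically at room temperature (21 °C) for 30 min, linear in time and enzyme. […] Activity is expressed as percent of control without compound, from triplicate determinations ± S.D.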

[12] = biological target: Serine/threonine-protein kinase Chk1 (Homo sapiens) (UniProt O14757); test: Inhibition of recombinant human N-terminal GST-tagged CHK1 (1 to 476 residues) expressed in baculovirus infected Sf21 cells assessed as remaining activity at 1 uM using CHKtide as substrate incubated for 30 mins in presence of [gamma-33P]ATP by filter binding method relative to control
Sequence of Serine/threonine-protein kinase Chk1 (Homo sapiens) (O14757 whole entry, the tested form may be a part): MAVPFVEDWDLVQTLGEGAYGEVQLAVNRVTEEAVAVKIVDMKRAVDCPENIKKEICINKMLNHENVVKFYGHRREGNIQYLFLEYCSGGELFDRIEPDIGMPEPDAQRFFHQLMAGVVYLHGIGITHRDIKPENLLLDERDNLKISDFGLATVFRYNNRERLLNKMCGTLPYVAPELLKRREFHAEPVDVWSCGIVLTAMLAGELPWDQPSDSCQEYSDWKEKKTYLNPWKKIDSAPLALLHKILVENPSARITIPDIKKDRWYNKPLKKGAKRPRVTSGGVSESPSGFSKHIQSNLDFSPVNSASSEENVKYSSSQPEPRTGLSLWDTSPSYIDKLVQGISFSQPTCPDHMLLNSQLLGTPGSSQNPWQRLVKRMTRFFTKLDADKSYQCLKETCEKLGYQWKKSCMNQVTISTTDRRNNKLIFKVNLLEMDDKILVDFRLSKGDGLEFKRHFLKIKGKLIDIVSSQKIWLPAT
Procedure, shortened: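 Robotic radiometric panel assay, 30 min at room temperature (21 °C), with 10 mM magnesium acetate. […] Compound at 1 or 10 µM. Residual activity expressed relative to compound-free control; triplicate average ± S.D.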

[13] = biological target: Mitogen-activated protein kinase 3 (Homo sapiens) (UniProt P27361); test: Inhibition of recombinant human N-terminal GST-tagged ERK1 (2 to 379 residues) expressed in Escherichia coli assessed as remaining activity at 1 uM using MBP as substrate incubated for 30 mins in presence of [gamma-33P]ATP by filter binding method relative to control
Sequence of Mitogen-activated protein kinase 3 (Homo sapiens) (P27361 whole entry, the tested form may be a part): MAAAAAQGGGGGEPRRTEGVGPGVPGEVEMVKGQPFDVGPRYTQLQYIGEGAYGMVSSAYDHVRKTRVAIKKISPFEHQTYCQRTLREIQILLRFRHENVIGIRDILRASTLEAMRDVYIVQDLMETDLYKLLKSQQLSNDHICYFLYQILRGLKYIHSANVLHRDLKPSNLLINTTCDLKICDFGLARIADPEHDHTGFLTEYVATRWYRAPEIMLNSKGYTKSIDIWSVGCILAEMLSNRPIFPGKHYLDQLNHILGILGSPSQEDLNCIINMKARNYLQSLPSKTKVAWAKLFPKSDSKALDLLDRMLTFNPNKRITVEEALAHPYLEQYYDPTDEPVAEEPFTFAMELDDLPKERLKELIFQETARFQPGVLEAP
Procedure, shortened: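 Kinase panel run robotically at 21 °C for 30 min, linear in time and enzyme. […] Compound tested at 1 or 10 µM. Activity given as percentage of incubations without compound, mean of triplicates ± S.D.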

Structure (SMILES): COc1ccc(-c2ccc3c(N4CCOCC4)nc(N4C[C@@H](C)O[C@@H](C)C4)nc3n2)cc1CO [Ku-0063794]
- Activity [1]: 96%
- Activity [2]: 104%
- Activity [3]: 89%
- Activity [4]: 67%
- Activity [5]: 102%
- inhibition [6]: 90%
- inhibition [7]: Active
- Activity [8]: 98%
- inhibition [9]: Dose-Dependent Effect
- Activity [10]: 47.3%
- Activity [11]: 75%
- Activity [12]: 87%
- Activity [13]: 102%
